Test results: PMC6939458 (Cancer cell, 2019)

Columns and labels:
[1] = tested on: MYC; assay: Western blot of MYC protein level, stability and phosphorylation in cells; assay type: cell-based, human
Outline: (§1)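 PC3 cells, or PC3 stably expressing Flag-MYC, Flag-MYCT58A or Flag-MYCS62A (lentiviral, 1.5 μg/ml puromycin selection), were used. For stability, cells were pretreated 3 hr with compound or DMSO, then given cycloheximide and harvested at time points. MYC, pT58, pS62, GSK3β and pGSK3β S9 were detected by western blot over a time course. Band intensities were densitometrically quantified.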

[2] = biological target: MYC (Homo sapiens, UniProt P01106, T73A); assay: as above; assay type: cell-based; conditions: 6 μM, PC3 cells expressing Flag-MYCT58A
MYC (Homo sapiens, UniProt P01106, T73A), sequence (P01106 16-454 T73A): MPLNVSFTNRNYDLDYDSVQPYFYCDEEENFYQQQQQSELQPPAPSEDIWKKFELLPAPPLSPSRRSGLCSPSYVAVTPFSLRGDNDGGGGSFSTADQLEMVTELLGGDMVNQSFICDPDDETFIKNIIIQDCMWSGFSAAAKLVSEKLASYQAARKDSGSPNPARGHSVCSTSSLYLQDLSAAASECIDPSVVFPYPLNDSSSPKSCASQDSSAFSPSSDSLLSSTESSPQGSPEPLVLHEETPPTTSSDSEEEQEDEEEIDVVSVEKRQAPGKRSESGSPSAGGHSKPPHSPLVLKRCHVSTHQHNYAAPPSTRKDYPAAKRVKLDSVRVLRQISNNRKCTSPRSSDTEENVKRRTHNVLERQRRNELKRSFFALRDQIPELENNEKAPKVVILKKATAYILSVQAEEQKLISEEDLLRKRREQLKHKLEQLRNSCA
Outline: as §1

[3] = tested on: phosphatase inhibition screening panel; assay: Phosphatase inhibition screening panel; assay type: biochemical; conditions: 10-dose 3-fold serial dilutions starting at 100 μM
Outline: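 Run in 10-dose IC₅₀ mode, each compound tested singly, with a PTP1B inhibitor as control compound.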

[4] = tested on: 468 kinases, including GSK3β; assay: KINOMEscan kinome screen; assay type: binding; conditions: 6 μM
[5] = biological target: GSK3β-mediated MYC pT58 (Homo sapiens, UniProt P01106); assay: In vitro kinase assay; assay type: biochemical; conditions: 6 μM
GSK3β-mediated MYC pT58, sequence (P01106 16-454): as the sequence (P01106 16-454 T73A) above, with A58T counted along it
Outline: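 Phosphorylation reactions were run in kinase buffer (25 mM Tris-HCl pH 7.5, 5 mM β-glycerophosphate, 2 mM DTT, 0.1 mM sodium vanadate, 10 mM MgCl₂) at room temperature for 2 hr in total.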

[6] = biological target: MYC/MAX/DNA complex (Homo sapiens, UniProt P01106); assay: EMSA, MYC/MAX/DNA complex formation; assay type: biochemical
MYC/MAX/DNA complex, sequence (P01106 368-454, one chain of several): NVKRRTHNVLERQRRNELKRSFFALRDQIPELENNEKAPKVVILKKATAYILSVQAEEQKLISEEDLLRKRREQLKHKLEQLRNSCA

[7] = tested on: MYC transcriptional activity (E-box-luciferase); assay: E-box luciferase reporter assay in vitro; assay type: cell-based
Outline: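 MycCaP cells stably carrying either MYC E-box-luciferase reporter or control mCherry-P2A-luciferase vector plated 10000 cells/well. Serial dilution of test compound added the next day; luminescence read by Steady-Glo after 4 hr treatment.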

[8] = tested on: γ-H2AX; assay: γ-H2AX staining; assay type: cell-based, human; conditions: 10 μM, 24-hour treatment
Outline: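 PC3 cells were fixed in 4% PFA and permeabilised with 0.5% Triton-X. They were then stained with anti-phospho-histone H2A.X (Ser139) antibody at 1:1000.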

[9] = tested on: MycCaP cells; assay: Caspase-3 and immunogenic cell death assays in MycCaP cells; assay type: cell-based, mouse
Outline: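 MycCaP cells exposed to 4 μM test compound for 72 hr; supernatants collected. Secreted ATP read by bioluminescent kit and HMGB1 by ELISA, with cell counts taken for quantification. Surface calreticulin: cells stained with rabbit anti-calreticulin (1:1000, 60 min), then Alexa Fluor 488 anti-rabbit (1 μg/ml), read by flow cytometry.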

[10] = tested on: MycCaP tumor allografts; assay: MycCaP allograft/xenograft mouse model; assay type: in vivo
Outline: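 Male FVB (allograft) or NSG (xenograft) mice, 6–8 weeks, ~25 g, acclimated >4 days. Injected s.c. in flanks with 1 × 10⁶ MycCaP E-box-luciferase cells in 100 μl Matrigel. Tumors followed by caliper ((length × width × width)/2) and by bioluminescent imaging after i.p. substrate injection. Body weight recorded. Tumor tissue assessed by H&E and immunofluorescence for Ki67, MYC pT58 and PD-L1.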

[11] = biological target: MYC (Homo sapiens, UniProt P01106); assay: Cellular thermal shift assay; assay type: cell-based
MYC (Homo sapiens, UniProt P01106), sequence (P01106 16-454): as the sequence (P01106 16-454 T73A) above, with A58T counted along it
Outline: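 PC3 cells (70–80% confluent; also PC3 stably expressing Flag-MYCT58A, puromycin 1.5 μg/ml selected) treated with test compound or DMSO for 30 min. Cells washed, resuspended in PBS with protease/phosphatase inhibitors plus the same compound dose, split into 7–10 aliquots (~1 million cells each), heated 2 min at graded temperatures, then 3 min room temperature. Lysates boiled 5 min at 90 °C; MYC quantified by Western blot densitometry to build melt curves.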

[12] = tested on: MYC-dependent cancer cells; assay: Cell viability, MYC-dependent cancer cells; assay type: cell-based; conditions: MycCaP, LNCaP, PC3, MV4–11, HL-60, P493–6, SK-N-B2; 5 days
Outline: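 Cells were seeded at 1000 to 5000 per well in 96-well plates, depending on cell type. Viable cells were counted, or MTS absorbance was read at 490 nm, 2 to 7 days after treatment. MycCaP, PC3, LNCaP and P493–6 were grown in RPMI1640, SK-N-BE(2) in F12 and MV411 in IMDM, each with 10% heat-inactivated FBS and 1% penicillin-streptomycin.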

[13] = biological target: MYC353–439 (Homo sapiens, UniProt P01106); assay: Fluorescence polarization competition assay against 10074-G5; assay type: binding
MYC353–439, sequence (P01106 368-454): as the sequence (P01106 368-454, one chain of several) above

[14] = tested on: human prostate cancer patient derived xenografts; assay: Prostate cancer PDX model; assay type: in vivo, mouse; conditions: 55 mg/kg/day, 3 consecutive days a week for 2 weeks
Outline: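 Minced fragments (~10 mm²) of prostate PDX TM00298 were implanted into the flanks of male NSG mice. Once grafts were measurable, test compound was given i.p. at 55 mg/kg/day on 3 consecutive days a week for two weeks. Tumour growth was expressed as percentage, n = 9 or 10 grafts.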

[15] = biological target: MAX/MAX homodimer (Homo sapiens, UniProt P61244); assay: EMSA, MAX/MAX homodimer binding to E-box DNA; assay type: biochemical
MAX/MAX homodimer, sequence (P61244 whole entry): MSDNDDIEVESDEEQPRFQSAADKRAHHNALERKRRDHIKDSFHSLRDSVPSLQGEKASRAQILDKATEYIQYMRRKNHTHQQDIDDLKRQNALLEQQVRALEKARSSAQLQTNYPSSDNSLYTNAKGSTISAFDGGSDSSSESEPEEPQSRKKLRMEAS

[16] = tested on: MycCaP organoids and FVB mouse prostate organoids; assay: Prostate organoid culture; assay type: cell-based; conditions: 4 days treatment
Outline: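 Prostate lobes from 8–10-week-old FVB males were minced and digested with collagenase in RPMI1640/10% FBS for 2 hr at 37 °C. Trypsin and DNase I followed, then a 40 μm strainer. Cells were plated on ultra-low-attachment plates: 5,000 normal cells or 1000 MycCaP cells per 100 μl, with media added at day 4. Organoids formed by day 7 (normal) or day 4 (MycCaP). They were pelleted, resuspended in media with compound or DMSO, and imaged in bright field 4 days after treatment.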

[17] = MycCaP E-box-Luc allografts, i.p.
[18] = MycCaP tumor tissue after treatment
[19] = MycCaP tumors post-361 treatment

SMILES: Cn1nc(C(F)(F)F)cc1-c1ccc(OCc2ccc(Cl)cc2)c(-c2cc(C(F)(F)F)cc(C(F)(F)F)c2)c1O [Compound 361, 6-((4-chlorobenzyl)oxy)-3-(1-methyl-3-(trifluoromethyl)-1H-pyrazol-5-yl)-3’,5’-bis(trifluoromethyl)-[1,1’-biphenyl]-2-ol]
- phosphorylation of β-Catenin at S33/37/T41 [1]: did not affect
- MYC T58 and S62 phosphorylation ([1]; 6 μM, PC3 cells): selectively increased T58 but not S62 phosphorylation
- regulatory GSK3β S9 phosphorylation ([1]; PC3 cells): did not affect
- MYC, MYCN and MAX protein levels ([1]; multiple cell lines expressing MYC and MYCN): reduction in MYC and MYCN, but not MAX, protein levels
- degradation of MYCT58A mutant [2]: not readily degraded
- phosphatase inhibition screening panel result [3]: negative
- kinome screen result [4]: negative
- pT58 levels in in vitro kinase assay [5]: significantly increased pT58 levels
- disruption of MYC/MAX/DNA complex formation ([6]; EMSA): impaired
- activity in vitro ([6]; EMSA and cell viability assays): active
- E-box-luciferase versus CMV-luciferase activity in vitro [7]: selectively inhibited E-box-luciferase but not CMV-luciferase activity
- induction of γ-H2AX [8]: did not observe induction
- markers of immunogenic cell death ([9]; 4 μM, 72 hr): significant upregulation of cell surface calreticulin expression, and release of HMGB1 and ATP
- cancer cell death, caspase-3 ([9]; 6 μM): induces cancer cell death with activated caspase-3 expression
- tumor inhibitory effect, FVB versus NSG mice ([10]; 50 mg/kg/day for 4 days): stronger tumor inhibitory effect in immunocompetent FVB mice
- tumor immune cells by flow cytometry ([10]; 50 mg/kg/day, 2 days on/2 days off for 2 rounds): an increase in CD3^+CD4^+ and CD3^+CD8^+ T cells, IFNγ-expressing CD4^+ and CD8^+ T cells, TNFα-expressing CD8^+ cells, dendritic cells and NK cells
- body weight ([10]; 70 mg/kg/day): without additional loss in mouse body weight
- body weight loss ([10]; 100 mg/kg/day, average): 10%
- tumor growth, combination with anti-PD1 ([10]; 361 50 mg/kg/day 2 days then anti-PD1 100 μg/d 2 days, 4 cycles): synergistic suppression of tumor growth
- tumor growth ([10]; FVB mice, established MycCaP allografts, 100 mg/kg/day): induced tumor regression
- E-box luciferase activity in vivo [10, 17]: significantly reduced
- tumor size, rapid in vivo screen [10, 17]: significantly reduced
- Ki67 proliferation marker in tumor tissues [10, 18]: decreased
- MYC pT58 level in tumor tissues [10, 18]: increased
- PD-L1 expression on tumor cells [10, 19]: upregulation of PD-L1 expression
- tumor infiltration of CD3+ T cells [10, 19]: enhanced tumor infiltration of CD3^+ T cells
- tolerability ([10]; combination study dose, 50 mg/kg/day 2 days on/off): well-tolerated
- tumor growth ([10]; treatment re-started at 70 mg/kg/day): effective in controlling tumor growth
- interaction with MYCT58A by CETSA ([11]; 6 μM, MYCT58A-expressing PC3 cells): can interact
- thermal stability of MYC protein (CETSA) ([11]; PC3 cells, 30 min, 361 4–10 μM, G5 15–60 μM, 360 6 μM): significant thermal destabilization
- IC50s, cell viability [12]: low micromolar
- Kd [13]: 3.2 µM
- anti-tumor efficacy [14]: confirmed 361 anti-tumor efficacy
- MAX/MAX homodimer binding to E-box DNA [15]: but not the closely related MAX/MAX homodimer
- sensitivity of MycCaP versus normal prostate organoids [16]: more sensitive
